EBV gp42 block – blocks Epstein-Barr virus glycoprotein 42 binding | 220,000 compounds, 0.42% hits | inhibition, % (tested at 21.74 µM) | Fluorescence polarization binding assay, mP read-out | Q1HVG2; in the data active = inhibition above about 50%
Target sequence (Q1HVG2 whole entry, looked up): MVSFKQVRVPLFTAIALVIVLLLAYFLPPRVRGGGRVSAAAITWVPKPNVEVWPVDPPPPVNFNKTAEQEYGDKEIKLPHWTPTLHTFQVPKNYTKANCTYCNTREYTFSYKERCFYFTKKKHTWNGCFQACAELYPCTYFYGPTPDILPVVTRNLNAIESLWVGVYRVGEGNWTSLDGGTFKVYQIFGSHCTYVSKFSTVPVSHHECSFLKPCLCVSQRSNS
GRIN3A LBD mod – modulates the human NR3A ligand-binding domain | AID 1259313 | 340,000 compounds, 2.5% hits | NR3A LBD differential scanning fluorimetry, Tm shift; 0% = protein alone, 100% = glycine-bound protein | Tm shift relative to glycine control, % at 25 µM;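 active = melting temperature shift of at least 10% of the positive control shift, at one fixed dose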
WT yeast gro inh – growth inhibition of WT yeast, mitochondrial fusion screen. mitochondrial fusion phenotypic screen, WT strain. inhibition, % at 10 µM. 190,000 compounds, 2.1% hits; in the data active = inhibition above about 58%; tested in S. cerevisiae
CHOP inh – CHOP inhibition in unfolded protein response; CHO-K1 CHOP-promoter luciferase, tunicamycin-induced, 15-18 h; inhibition, % at 10 µM; 220,000 compounds, 3.8% hits; AID 2732;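 active = compounds that reduced the stress-induced luciferase reporter signal by more than about 70% of percent inhibition, limit read from the data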;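 also: 0% = tunicamycin plus vehicle and 100% = wells without tunicamycin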
MPTP inh – permeability transition pore inhibition; 360,000 compounds, 1.4% hits; inhibition, % at 10 µM; isolated mouse mitochondria, Ca2+ swelling absorbance, 30 min; AID 602449;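 active = inhibition of 50% or more, scaled per plate between neutral and stimulator controls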;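 also: 0% = DMSO wells given calcium and 100% = 1 mM EGTA wells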
Tb MetRS inh – Trypanosoma brucei MetRS inhibition; purified T. brucei MetRS, ATP depletion, Kinase-Glo luminescence; inhibition, % at 11.9 µM; 360,000 compounds, 0.4% hits; AID 624268;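 active = inhibition above a per-plate cutoff of the control wells' mean inhibition plus 3 SD, cut at about 5.5% in these data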;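 also: 0% = DMSO wells median and 100% = median of wells with control inhibitor compound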
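Measured by: Kinase-Glo luciferase luminescence reporting remaining unconsumed ATP. Material: purified T. brucei MetRS enzyme. Doses: 11.9 µM compound single dose, 0.9% DMSO. Medium: HEPES buffer containing pyrophosphatase, BSA, spermine, DTT. Times: 15 min preincubation, 2 h reaction, all 25 °C. Reagent: methionine, ATP and bulk E. coli tRNA.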
TbMetRS confirm – confirmation of Trypanosoma brucei MetRS inhibitors; inhibition, % at 11.9 µM; 1,400 compounds, 93% hits; shares compounds with Tb MetRS inh; T. brucei MetRS enzyme, luminescence (ATP depletion); in the data active = inhibition above about 7%
Jurkat cytotox – counter-screen for T. brucei MetRS inhibitors: Jurkat cell cytotoxicity. shares compounds with Tb MetRS inh. Jurkat cells viability, ATP luminescence. 1,400 compounds, 12% hits. inhibition, % at 8.3 µM; in the data active = inhibition above about 15%;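 also: 0% = vehicle and 100% = reference inhibitor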
TbMetRS FP orth – T. brucei MetRS inhibition, orthogonal assay | inhibition, % at 11.9 µM | AID 651607 | purified T. brucei MetRS, fluorescence polarization | 1,400 compounds, 44% hits | shares compounds with Tb MetRS inh; in the data active = inhibition above about 17%;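 also: 0% = vehicle wells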
An asterisk follows results filed as active; nt = no result shown; ! = not active in a repeat. Shown are actives, neighbours in structure and some others; about 6.4% of the full set was active somewhere.

SMILES | EBV gp42 block | GRIN3A LBD mod | WT yeast gro inh | CHOP inh | MPTP inh | Tb MetRS inh | TbMetRS confirm | Jurkat cytotox | TbMetRS FP orth
COc1ccc(/C=N/Nc2ncc(C(F)(F)F)cc2Cl)c(OC)c1OC | -12 | -2 | 11 | 3 | 1 | 0 | nt | nt | nt
Cc1cccc(C)c1OCCCn1ccnc1 | nt | 3 | nt | nt | 0 | 0 | nt | nt | nt
COc1cccc(N=C2SC(CC(=O)Nc3ccccc3)C(=O)N2Cc2ccccn2)c1 (stereo not drawn) | -7 | -7 | -6 | 5 | -1 | 6.6* | 11* | 3 | 9
COc1cccc(/C=N/Nc2nc3ccccc3[nH]2)c1O | 4 | -11 | nt | 54 | 5 | 8.8* | 10* | 96* | 7
C[C@H](CO)N1C[C@H](C)[C@@H](CN(C)C(=O)Nc2ccc(C(F)(F)F)cc2)Oc2ccc(NC(=O)Nc3ccccc3)cc2C1=O | nt | 7 | nt | nt | 1 | 6.1* | 18* | 7 | 13
O=c1[nH]c2cc3ccccc3cc2nc1-c1nnnn1C1CCCC1 | nt | nt | nt | nt | 1 | 52* | 61* | 69* | 40*
Cn1cccc1C(C#N)c1cccc(F)c1C#N (stereo not drawn) | -15 | 0 | 4 | 7 | -1 | 0 | nt | nt | nt
Cc1cc2c(c(=O)n1Cc1ccccn1)C(c1ccc3c(c1)OCO3)C(C#N)=C(N)O2 (stereo not drawn) | 2 | -1 | -9 | 9 | -2 | 14* | 4 | -10 | 3
Cc1[nH]c2ccc(Br)cc2c(=O)c1CN1CCCCCC1 | nt | -14 | nt | nt | -2 | 60* | 82* | 4 | 52*
COc1cc(CCC(=O)NCc2ccc(S(N)(=O)=O)cc2)cc(OC)c1OC | nt | 2 | nt | nt | 0 | 0 | nt | nt | nt
O=C(Nc1ccon1)c1cccc(S(=O)(=O)N2CCCCCC2)c1 | -1 | 1 | 7 | 7 | 1 | 0 | nt | nt | nt
Cc1cccc(OCCSCc2nc3ccccc3[nH]2)c1 | 2 | -1 | -2 | 24 | 2 | 8.7* | 20* | -2 | 6
O=C(CNC(=O)c1ccc(Cl)cc1Cl)Nc1ccc(F)cc1 | -12 | 0 | nt | 15 | 1 | 10* | 27* | -1 | 14
COc1ccc2[nH]c(=O)c(CNC3CCCCC3)cc2c1 | -10 | 0 | 32 | 16 | -9 | 0 | nt | nt | nt
OCC1(CCOc2ccccc2)CCN(Cc2nc3ccc(F)cc3[nH]2)CC1 | -17 | -1 | 6 | 4 | -1 | 7.5* | 21* | 2 | 0
C=CCn1c(Cc2nc3ccc(Cl)cc3[nH]2)n[nH]c1=S | 4 | -3 | 9 | 82* | -2 | 6.7* | 21* | 0 | 15
N/N=C(/Cc1nc2ccccc2[nH]1)c1ccc([N+](=O)[O-])cc1 | -1 | -2 | 90* | -12 | 0 | 6.0* | 88* | 0 | 66*
COc1cc(NC(C)=O)c2ncccc2c1[N+](=O)[O-] | -10 | -7 | -12 | 30 | 6 | 12* | 23* | -6 | 3
CC(=O)Oc1ccc2c(=O)c(-c3ccccc3)c(C)oc2c1 | -15 | -3 | -2 | 32 | -2 | 0 | nt | nt | nt
O=C(CSc1ncnc2nc[nH]c12)c1ccc2ccccc2c1 | -5 | -5 | -5 | 8 | 10 | 0 | nt | nt | nt
O=C1CCC(=O)N1OCCCOc1ccc(Br)cc1Cl | -1 | 7 | -8 | 15 | -2 | 7.0* | 15* | -1 | 33*
Cc1cc(NS(=O)(=O)c2ccc(Nc3nc(-c4ccc(O)cc4)cs3)cc2)no1 | 7 | 4 | -18 | 28 | 0 | 5.7* | 11* | -1 | 0
O=C(CN1C(=O)NC(Cc2c[nH]c3ccccc23)C1=O)Nc1ccc(F)c(F)c1F (stereo not drawn) | nt | -7 | nt | nt | 0 | 0 | nt | nt | nt
CCCCN(C)Cc1c(C)[nH]c2ccc(C)cc2c1=O | -11 | 1 | 5 | 9 | 1 | 10* | 21* | -4 | 6
C(=N\Nc1nc(-c2ccccc2)cs1)/c1ccco1 | -15 | -6 | 19 | 6 | 2 | 0 | nt | nt | nt
SMILES | EBV gp42 block | GRIN3A LBD mod | WT yeast gro inh | CHOP inh | MPTP inh | Tb MetRS inh | TbMetRS confirm | Jurkat cytotox | TbMetRS FP orth
COc1ccc(NC(=O)CC2C(=O)N(C)C(=S)N2CCc2ccc(F)cc2)cc1 (stereo not drawn) | 3 | -2 | nt | -7 | 7 | 50* | 67* | 12 | 43*
COc1ccc(NC(=S)N/N=C/c2cccn2Cc2ccccc2F)cc1 | -7 | -6 | 2 | 54 | 6 | 0 | nt | nt | nt
CC1CN(C(=O)COC(=O)c2cc([N+](=O)[O-])ccc2Cl)CC(C)O1 (stereo not drawn) | 9 | 2 | -10 | -2 | -5 | -1 | nt | nt | nt
CN(C)c1ccc(NC(=O)Cn2cc3c(n2)CCCC3)cc1 | -5 | 0 | 6 | 4 | 0 | 16* | 16* | 21* | 4
Cc1nn(CC(=O)NCCc2ccc(Cl)cc2Cl)c(C)c1[N+](=O)[O-] | -1 | -3 | 22 | 31 | 6 | 16* | 33* | -4 | 14
Cc1ccccc1-c1cc(=O)c2ccccc2o1 | nt | -3 | nt | nt | 0 | 0 | nt | nt | nt
COc1ccc(C(=O)N(C)[C@H]2C[C@H]3c4[nH]c5ccccc5c4CCN3C(=O)[C@H]2CO)cc1 | nt | nt | nt | nt | 0 | 44* | 62* | -4 | 26*
COc1ccc(NC(=O)Nc2ccccc2)cc1S(=O)(=O)N1CCCCC1 | -1 | -2 | 2 | 33 | -1 | 11* | 27* | 7 | 15
O=c1cc(CSc2ccc(Cl)cc2)[nH]c2[nH]n(-c3ccccc3)c(=O)c12 | -8 | 1 | nt | -9 | 2 | 8.5* | 26* | 17* | 7
Cc1cccc(-n2ncc3c(NCc4ccccc4)ncnc32)c1 | -7 | -13 | 10 | nt | 2 | 1 | nt | nt | nt
Cc1cccc(NC(=O)Nc2cccc(C#N)c2)n1 | -15 | 0 | 5 | 32 | 0 | 0 | nt | nt | nt
COc1ccc(CNC(=O)CSc2nnc3c(n2)[nH]c2ccc(F)cc23)cc1 | nt | 1 | nt | nt | 0 | 33* | 92* | -4 | 66*
Cn1c(CNC(=O)c2ccccc2)nnc1SCC(=O)N1CCN(c2ccccc2)CC1 | -5 | 1 | -9 | -7 | -1 | -1 | nt | nt | nt
CCc1cccc(NC(=O)Cn2c(=O)oc3cc(S(=O)(=O)N4CCOCC4)ccc32)c1 | 1 | -6 | 6 | 44 | 1 | 7.0* | 12* | 0 | 3
CCOC(=O)NC(NCC(O)c1ccccc1)(C(F)(F)F)C(F)(F)F (stereo not drawn) | 5 | 1 | 16 | 31 | -1 | 0 | nt | nt | nt
COc1ccc(NC(=O)CN(C)C(=O)CCSc2ccc(F)cc2)cc1 | nt | 0 | nt | nt | 1 | 8.7* | 33* | -1 | 6
O=C(NCc1nc2ccccc2[nH]1)C1=C[C@H](c2ccc3c(c2)OCO3)C[C@H](OCCCCO)O1 | -3 | 0 | -5 | 8 | 3 | 69* | 89* | -3 | 76*
O=C(O)CC1C(=O)NCCN1Cc1cccs1 (stereo not drawn) | -17 | 0 | 6 | -11 | 1 | 0 | nt | nt | nt
CC(=O)Nc1cc2c(cc1Cl)-c1ccc(F)cc1C2O (stereo not drawn) | nt | 1 | nt | nt | 0 | 0 | nt | nt | nt

Screening results deposited in PubChem by several laboratories.
